Laboratory results: ChEMBL document CHEMBL4020830, “Design, Synthesis, and Evaluation of a Novel Series of Indole Sulfonamide Peroxisome Proliferator Activated Receptor (PPAR) α/γ/δ Triple Activators: Discovery of Lanifibranor, a New Antifibrotic Clinical Candidate” (J Med Chem, 2018)
Calls of active or inactive are those of the source. The rule behind the calls is not given here.

Experiments:
[1] = molecular target: T1, Peroxisome proliferator-activated receptor gamma (Mus musculus, UniProt P37238); assay: Transactivation of mouse GAL4-fused PPARgamma LBD expressed in African green monkey COS7 cells co-expressing 5Gal4 pGL3 TK Luc after overnight incubation by luciferase reporter gene assay
T1 sequence (P37238 whole entry): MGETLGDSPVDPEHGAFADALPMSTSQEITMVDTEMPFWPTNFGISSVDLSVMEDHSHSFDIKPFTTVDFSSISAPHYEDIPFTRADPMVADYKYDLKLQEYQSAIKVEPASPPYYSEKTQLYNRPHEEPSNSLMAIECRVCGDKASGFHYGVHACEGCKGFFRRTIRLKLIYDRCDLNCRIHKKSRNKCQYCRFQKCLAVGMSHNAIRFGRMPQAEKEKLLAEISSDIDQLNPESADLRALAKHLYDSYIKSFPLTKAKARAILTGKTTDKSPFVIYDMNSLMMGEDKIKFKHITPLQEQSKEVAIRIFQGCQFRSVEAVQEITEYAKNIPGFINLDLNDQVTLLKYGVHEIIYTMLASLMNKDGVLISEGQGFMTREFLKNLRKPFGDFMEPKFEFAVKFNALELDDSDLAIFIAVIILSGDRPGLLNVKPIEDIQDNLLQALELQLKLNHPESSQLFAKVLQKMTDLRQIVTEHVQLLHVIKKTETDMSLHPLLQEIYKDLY

Mus musculus [2] = assay: Antidiabetic activity in C57BL/Ks mouse model of diabetic dyslipidemia assessed as decrease in plasma glucose level administered via oral gavage qd for 5 days measured 4 hrs post last dose; assay type: functional
Outline: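 Homozygous male C57BL/Ks-db (db/db) mice were gavaged once daily at 10 or 30 mg/kg, for 5 or 10 days. Retro-orbital blood was drawn before treatment and 4 h after the last gavage. Glucose and triglycerides were measured in serum. Results are expressed as % variation on the final day versus the control group. Analysis was one-way ANOVA with Dunnett's test.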

Mus musculus [3] = assay: Increase in plasma adiponctin level in C57Bl6/J mouse model of CCl4-induced liver fibrosis at 3 to 30 mg/kg, po qd for 3 weeks; assay type: functional, organism-based
Outline: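 CCl4-induced liver fibrosis mice were dosed orally once daily at 3, 10 or 30 mg/kg for 3 weeks. Controls were CCl4-vehicle, vehicle oil and saline-injected groups. Liver collagen was scored by picrosirius red staining of histological sections. Plasma triglycerides and adiponectin were also measured. Analysis was one-way ANOVA with Dunnett's test.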

Rattus norvegicus = assay: Toxicity in Sprague-Dawley rat assessed as effect on heart weight at 100 to 1000 mg/kg for 6 weeks; assay type: organism-based; conditions: in vivo, 1008 h
Outline: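 Sprague-Dawley rats were treated at 100 and 1000 mg/kg. Hematocrit and plasma volume were measured after 4 weeks and heart weight after 6 weeks. Analysis was one-way ANOVA with Dunnett's test versus control.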

[4] = molecular target: T2, Peroxisome proliferator-activated receptor gamma (Homo sapiens, UniProt P37231)
T2 sequence (P37231 whole entry): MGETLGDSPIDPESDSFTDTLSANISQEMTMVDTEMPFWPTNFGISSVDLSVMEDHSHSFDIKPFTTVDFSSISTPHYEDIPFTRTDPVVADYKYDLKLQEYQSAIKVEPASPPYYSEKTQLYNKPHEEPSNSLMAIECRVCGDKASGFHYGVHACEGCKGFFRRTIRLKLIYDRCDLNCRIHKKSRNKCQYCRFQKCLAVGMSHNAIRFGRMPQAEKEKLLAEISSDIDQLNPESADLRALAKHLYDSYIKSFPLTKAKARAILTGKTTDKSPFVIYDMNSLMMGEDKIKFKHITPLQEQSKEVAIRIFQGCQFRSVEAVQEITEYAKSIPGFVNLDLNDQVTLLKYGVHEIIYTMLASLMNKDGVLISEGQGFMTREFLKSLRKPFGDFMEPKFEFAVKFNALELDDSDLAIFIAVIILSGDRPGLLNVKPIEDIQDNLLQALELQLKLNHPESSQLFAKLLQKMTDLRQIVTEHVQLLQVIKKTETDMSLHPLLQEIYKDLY

[5] = molecular target: T2, Peroxisome proliferator-activated receptor gamma; remark: listed apart in the source

SMILES: O=C(O)CCCc1cc2cc(Cl)ccc2n1S(=O)(=O)c1ccc2ncsc2c1 [LANIFIBRANOR]
- EC50 [1]: 0.202 µM
- Activity (Mus musculus [2]): Dose-dependent effect
- Activity (Mus musculus [3]): Active
- Activity (Rattus norvegicus): Non-Toxic
- EC50 [4]: 1.92 µM
- EC50 [5]: 3.21 µM
